Source: ChEMBL document CHEMBL1147575, “Novel inhibitors of fatty acid oxidation as potential metabolic modulators” (Bioorg Med Chem Lett, 2004)
pIC50: −log10 of the molar value.

Assays:
Rattus norvegicus [1] = organism: Rattus norvegicus; assay: Inhibition of 1-14C]palmitoyl-CoA oxidation in rat heart mitochondria at 100 uM concentration; type: functional
Outline: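 Single-point screen at 100 µM: percent inhibition of 1-14[C]-palmitoyl-CoA oxidation in rat heart mitochondria. 95% confidence limits generally ±15% of the mean.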

Rattus norvegicus [2] = organism: Rattus norvegicus; assay: Inhibition of 1-14C]palmitoyl-CoA oxidation in rat heart mitochondria.; type: functional
Outline: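 Rat heart mitochondria; substrate 1-14[C]-palmitoyl-CoA, oxidation measured. Tested at 6 concentrations; IC50 from non-linear regression curve fit, mean of n=3. Run only for compounds giving ≥50% inhibition at 100 µM.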

Homo sapiens = organism: Homo sapiens; assay: Amount of parent compound remaining after incubation with human liver microsomes for 30 min.; type: functional
Outline: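 Human liver microsome (liver S-9) incubation for 30 min; read-out is percent of parent drug remaining.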

[3] = Oral bioavailability in rat after oral administration at 11.2 mg/kg dose; type: ADME, organism-based; settings: in vivo
Outline: (§1)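 Rats dosed orally, single dose per compound (9.7–13 mg/kg). Preliminary PK: oral bioavailability (%F), AUC (ng·hr/mL) and t1/2 (h) derived; values are average of n=3.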

[4] = Half life period in rat after oral administration at 11.2 mg/kg dose; type: ADME, organism-based; set-up: dose 11.2 mg/kg, route oral; settings: in vivo; outline: as §1
[5] = AUC in rat after oral administration at 11.2 mg/kg dose; type: ADME, organism-based; set-up: dose 11.2 mg/kg, route oral; settings: plasma; outline: as §1
[6] = AUC in rat after oral administration at 10.5 mg/kg dose; type: ADME, organism-based; set-up: dose 10.5 mg/kg, route oral; settings: plasma; outline: as §1
[7] = Half life period in rat after oral administration at 10.5 mg/kg dose; type: ADME, organism-based; set-up: dose 10.5 mg/kg, route oral; settings: in vivo; outline: as §1
[8] = Oral bioavailability in rat after oral administration at 10.5 mg/kg dose; type: ADME, organism-based; settings: in vivo; outline: as §1
[9] = AUC in rat after oral administration at 9.7 mg/kg dose; type: ADME, organism-based; set-up: dose 9.7 mg/kg, route oral; settings: plasma; outline: as §1
[10] = Oral bioavailability in rat after oral administration at 9.7 mg/kg dose; type: ADME, organism-based; settings: in vivo; outline: as §1
[11] = Half life period in rat after oral administration at 9.7 mg/kg dose; type: ADME, organism-based; set-up: dose 9.7 mg/kg, route oral; settings: in vivo; outline: as §1
[12] = Area under curve in rat after oral administration at 13 mg/kg dose; type: ADME, organism-based; set-up: dose 13 mg/kg, route oral; settings: in vivo; outline: as §1
[13] = Half life period in rat after oral administration at 13 mg/kg dose; type: ADME, organism-based; set-up: dose 13 mg/kg, route oral; settings: in vivo; outline: as §1
[14] = Oral bioavailability in rat after oral administration at 13 mg/kg dose; type: ADME, organism-based; settings: in vivo; outline: as §1

| SMILES | pIC50 (Rattus norvegicus [2]) | inhibition (Rattus norvegicus [1]) [%] | Remaining (Homo sapiens) [%] | also measured |
| --- | --- | --- | --- | --- |
| Cc1nc2ccc(OCC(O)CN3CCN(CC(=O)Nc4c(C)cccc4C)CC3)cc2s1 (centres undefined) | – | 3 | – | – |
| Cc1nc2cc(OC[C@@H](O)CN3C(C)CN(CC(=O)Nc4c(C)cccc4C)CC3C)ccc2s1 (some centres undefined) | 5.60 | – | < 30 | – |
| Cc1cccc(C)c1NC(=O)CN1CCN(CC(O)COc2ccc3ncsc3c2)CC1 (centres undefined) | – | 3 | – | – |
| Cc1nc2cc(OC[C@@H](O)CN3CCN(CC(=O)Nc4c(C)cccc4C)CC3)ccc2s1 | – | 47 | 35 | – |
| Cc1nc2cc(OC[C@H](O)CN3C(C)CN(CC(=O)Nc4c(C)cccc4C)CC3C)ccc2s1 (some centres undefined) | 7.15 | – | 21 | bioavailability [3]: 11%; half-life [4]: 3.5 h; AUC [5]: 128 ng·h/mL |
| Cc1nc2cc(OC[C@H](O)CN3CCN(CC(=O)Nc4c(C)cccc4C)CC3(C)C)ccc2s1 | 6.96 | – | < 10 | AUC [6]: 265 ng·h/mL; half-life [7]: 4.2 h; bioavailability [8]: 13% |
| Cc1nc2cc(OCCCN3CCN(CC(=O)Nc4c(C)cccc4C)CC3)ccc2s1 | – | 38 | < 30 | – |
| Cc1cccc(C)c1NC(=O)CN1CCN(CC(O)COc2ccc3oc(-c4ccc(C(F)(F)F)cc4)nc3c2)CC1 (centres undefined) | 5.10 | 89 | 40 | – |
| Cc1nc2cc(OC[C@H](O)CN3C[C@@H]4C[C@H]3CN4CC(=O)Nc3c(C)cccc3C)ccc2s1 | – | 26 | – | – |
| Cc1nc2cc(OC[C@H](O)CN3CC(C)N(CC(=O)Nc4c(C)cccc4C)CC3C)ccc2s1 (some centres undefined) | 7.64 | – | < 10 | – |
| Cc1nc2cc(OCC(O)CN3CCN(CC(=O)Nc4c(C)cccc4C)CC3)ccc2o1 (centres undefined) | – | 34 | – | – |
| Cc1nc2cc(OCC(O)CN3CCN(CC(=O)Nc4c(C)cccc4C)CC3(C)C)ccc2s1 (centres undefined) | 6.35 | – | < 10 | – |
| Cc1cccc(C)c1NC(=O)CN1CCN(CC(O)COc2ccc3oc(-c4ccccc4)nc3c2)CC1 (centres undefined) | 4.64 | 70 | 15 | – |
| Cc1cccc(C)c1NC(=O)CN1CCN(CC(O)COc2ccc3oc(-c4cccc(C(F)(F)F)c4)nc3c2)CC1 (centres undefined) | 4.89 | 82 | 6 | – |
| Cc1nc2cc(OC[C@H](O)CN3CC4CC3CN4CC(=O)Nc3c(C)cccc3C)ccc2s1 (some centres undefined) | – | 40 | – | – |

Continued, in another order:

| pIC50 (Rattus norvegicus [2]) | SMILES | inhibition (Rattus norvegicus [1]) [%] | Remaining (Homo sapiens) [%] | also measured |
| --- | --- | --- | --- | --- |
| 5.40 | Cc1nc2cc(OC[C@H](O)CN3CCN(CC(=O)Nc4c(C)cccc4C)CC3)ccc2s1 | – | < 27 | – |
| 5.00 | Cc1nc2cc(OC[C@@H](O)CN3CCN(CC(=O)Nc4c(C)cccc4C)C[C@H]3C)ccc2s1 | – | < 10 | – |
| 6.70 | Cc1nc2cc(OC[C@H](O)CN3CCN(CC(=O)Nc4c(C)cccc4C)C[C@@H]3C)ccc2s1 | – | < 10 | AUC [9]: 278 ng·h/mL; bioavailability [10]: 5%; half-life [11]: 6.2 h |
| 4.89 | CCc1nc2cc(OCC(O)CN3CCN(CC(=O)Nc4c(C)cccc4C)CC3)ccc2s1 (centres undefined) | 75 | 29 | – |
| 5.30 | Cc1nc2cc(OC[C@@H](O)CN3CCN(CC(=O)Nc4c(C)cccc4C)C[C@@H]3C)ccc2s1 | – | < 30 | – |
| 5.00 | Cc1nc2cc(OCC(O)CN3CCN(CC(=O)Nc4c(C)cccc4C)CC3)ccc2s1 (centres undefined) | 88 | 50 | AUC [12]: 1260 ng·h/mL; half-life [13]: 3 h; bioavailability [14]: 45% |
| 4.70 | CCCc1nc2cc(OCC(O)CN3CCN(CC(=O)Nc4c(C)cccc4C)CC3)ccc2s1 (centres undefined) | 70 | 15 | – |
| 5.70 | Cc1nc2cc(OC[C@H](O)CN3CCN(CC(=O)Nc4c(C)cccc4C)C[C@H]3C)ccc2s1 | – | < 10 | – |
